Results on 17 molecules are retold here after ChEMBL document CHEMBL1795344, “Design, synthesis and antitumor evaluation of phenyl N-mustard-quinazoline conjugates” (Bioorg Med Chem, 2011).

Molecules are shown by their SMILES. The source made the active and inactive calls. The rule behind the calls is not given here.

For assay [1], the system named is CCRF-CEM. The assay can be described thus: Cytotoxicity against human taxol-resistant CCRF-CEM cells after 72 hrs by XTT assay. The class given is functional, cell-based. A digest of the protocol: (§1)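 CCRF-CEM and its Taxol- and vinblastine-resistant sublines were incubated 72 h, then given phenazine methosulfate-XTT for 6 h at 37 °C. Absorbance was read at 450 and 630 nm. IC50 came from median-effect analysis of dose-effect data at six or seven concentrations.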
(Formazan colour is commonly taken as a measure of viable cells.)

Assay [2] deals with CCRF-CEM. The assay can be described thus: Cytotoxicity against human CCRF-CEM cells after 72 hrs by XTT assay. Type of assay: functional, cell-based. A digest of the protocol:
as §1

The test system of a further assay is PC-3. Nature of the assay: Cytotoxicity against human PC3 cells after 72 hrs by Alamar blue assay. The settings on record: PC-3, 72 h. Type of assay: functional, cell-based. Put shortly: (§2)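 H1299 and PC3 cells were exposed 72 h, then given Alamar blue for 6 h at 37 °C. Absorbance was read at 570 and 600 nm. IC50 came from median-effect analysis of dose-effect data at six or seven concentrations.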

Assay [3] deals with CCRF-CEM. Nature of the assay: Cytotoxicity against human vinblastine-resistant CCRF-CEM cells after 72 hrs by XTT assay. The class given is functional, cell-based. Put shortly: as §1
The subject of assay [4] is CCRF-CEM. The assay can be described thus: Ratio of IC50 for human vinblastine-resistant CCRF-CEM cells to IC50 for human CCRF-CEM cells. Type of assay: functional.
The test system of assay [5] is CCRF-CEM. The assay can be described thus: Ratio of IC50 for human taxol-resistant CCRF-CEM cells to IC50 for human CCRF-CEM cells. Type of assay: functional.
The test system of another assay is MX1. The assay can be described thus: Cytotoxicity against human MX1 cells after 72 hrs by SRB assay. Type of assay: functional, cell-based. The conditions noted are these: MX1, 72 h. A digest of the protocol: (§3)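 MX-1 and HCT-116 solid tumor cells were exposed 72 h, with growth read by SRB staining on a microplate spectrophotometer. IC50 came from median-effect analysis of dose-effect data at six or seven concentrations.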
(The SRB assay estimates cell density from bound dye.)

Another assay concerns HCT-116. The assay can be described thus: Cytotoxicity against human HCT116 cells after 72 hrs by SRB assay. The class given is functional, cell-based. The settings on record: HCT-116, 72 h. A digest of the protocol:
as §3

Assay [6] concerns Nucleic Acid. Nature of the assay: Induction of pEGFP-N1 plasmid DNA interstrand cross-linking at 1 to 20 uM by alkaline agarose gel shift assay. Type of assay: nucleic-acid assay. Put shortly: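 pEGFP-N1 plasmid DNA (1500 ng) was incubated with compound (1, 10, 20 μM) in 3 mM NaCl/1 mM sodium phosphate pH 7.4/1 mM EDTA for 2 h at 37 °C. It was then BamHI-linearized, ethanol-precipitated and denatured in 0.5 N NaOH-10 mM EDTA. Samples were run on a 0.8% alkaline agarose gel at 4 °C, 18 V for 22 h, stained with ethidium bromide.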
(In general: Mobility shift assays separate free from complexed probe on a gel.)

A short description of assay [7]: Cytotoxicity against human H1299 cells after 72 hrs by Alamar blue assay. The class given is functional, cell-based. The conditions noted are these: NCI-H1299, 72 h. Put shortly: as §2
In assay [8] the test system is Nucleic Acid. Nature of the assay: Induction of pEGFP-N1 plasmid DNA interstrand cross-linking at 1 to 5 uM by alkaline agarose gel shift assay. Type of assay: nucleic-acid assay.

`O=C(Nc1ccc(N(CCCl)CCCl)cc1)Nc1ccc2ncnc(Nc3ccc(F)cc3)c2c1`: the IC50 (in general, the concentration that gives 50% inhibition) was determined as 3.16 µM in the assay with CCRF-CEM [1]; 0.74 µM in the assay on CCRF-CEM [2]; 8.24 µM in the assay with PC-3; 1.24 µM with CCRF-CEM [3]; 3.43 µM in the assay on MX1; 3.18 µM in the assay with HCT-116. Further, in assay [7], inhibition was half-maximal at 11.6 µM (IC50). Moreover, the “Ratio IC50” value turned out to be 1.67 in the assay with CCRF-CEM [4] and 4.27 in the assay on CCRF-CEM [5]. Besides, in the assay with Nucleic Acid [6], the result was Active.

With `O=C(Nc1ccc(N(CCCl)CCCl)cc1)Nc1ccc2ncnc(Nc3ccc(Cl)c(Cl)c3)c2c1`, the IC50 in the assay on CCRF-CEM [1] came out at 5.61 µM; with CCRF-CEM [2], 2.6 µM; with CCRF-CEM [3], 6.75 µM; in the assay with MX1, 6.45 µM; with HCT-116 it was 2.79 µM. For the same molecule, the “Ratio IC50” value worked out at 2.6 in the assay on CCRF-CEM [4] and 2.16 with CCRF-CEM [5].

`O=C(Nc1ccc(N(CCCl)CCCl)cc1)Nc1ccc2ncnc(Nc3cccc(F)c3)c2c1`: the half-maximal inhibitory concentration (IC50) with CCRF-CEM [1] worked out at 3.46 µM; in the assay on CCRF-CEM [2] it was 2.51 µM; in the assay on CCRF-CEM [3] it was 4.28 µM; in the assay with MX1 it was 10.1 µM; with HCT-116 it was 9.62 µM. In addition, the “Ratio IC50” value in the assay with CCRF-CEM [4] was 1.7; in the assay with CCRF-CEM [5], 1.38.

For `O=C(Nc1ccc(N(CCCl)CCCl)cc1)Nc1ccc2ncnc(Nc3cccc(Br)c3)c2c1`, the IC50 in the assay with CCRF-CEM [1] worked out at 4.58 µM; in the assay with CCRF-CEM [2], 0.95 µM; with PC-3, 10.1 µM; in the assay on CCRF-CEM [3], 2.62 µM; in the assay on MX1, 6.92 µM; in the assay on HCT-116, 2.17 µM. Besides, half-maximal inhibition in assay [7] (IC50) required 8.04 µM. The entries for the “Ratio IC50” value in the assay with CCRF-CEM [4] and in the assay with CCRF-CEM [5] were 2.76 and 4.82, respectively.

`N[C@@H](Cc1ccc(N(CCCl)CCCl)cc1)C(=O)O`: in the assay on Nucleic Acid [8], the result was Active.

In the case of `O=C(Nc1ccc(N(CCCl)CCCl)cc1)Nc1ccc2ncnc(Nc3ccc(F)c(Br)c3)c2c1`, the IC50 worked out at 4.4 µM in the assay with CCRF-CEM [1]; 2.68 µM in the assay on CCRF-CEM [2]; 4.74 µM in the assay on CCRF-CEM [3]; 7.1 µM in the assay with MX1; 5.99 µM in the assay on HCT-116. Also, the “Ratio IC50” value in the assay with CCRF-CEM [4] is recorded as 1.77; with CCRF-CEM [5], 1.64.

As to `O=C(Nc1ccc(N(CCCl)CCCl)cc1)Nc1ccc2ncnc(Nc3ccc(Oc4ccccc4)cc3)c2c1`, the IC50 in the assay on CCRF-CEM [1] is 7.99 µM; with CCRF-CEM [2] it was 4.77 µM; with CCRF-CEM [3], 10.9 µM; with MX1, 8.47 µM; with HCT-116, 12.4 µM. For the same molecule, the figures for the “Ratio IC50” value with CCRF-CEM [4] and in the assay with CCRF-CEM [5] were 2.28 and 1.67, respectively.

As for `O=C(Nc1ccc(N(CCCl)CCCl)cc1)Nc1ccc2ncnc(Nc3cccc(C(F)(F)F)c3)c2c1`, the IC50 with CCRF-CEM [1] was 4.57 µM; in the assay with CCRF-CEM [2], 3.97 µM; in the assay with CCRF-CEM [3], 4.68 µM; in the assay on MX1 it was 5.3 µM; in the assay with HCT-116 it was 5.97 µM. Further, the “Ratio IC50” value came to 1.17 in the assay on CCRF-CEM [4] and 1.15 in the assay with CCRF-CEM [5].

Turning to `C#Cc1cccc(Nc2ncnc3ccc(NC(=O)Nc4ccc(N(CCCl)CCCl)cc4)cc23)c1`, the IC50 with CCRF-CEM [1] came out at 2.29 µM; with CCRF-CEM [2] it was 0.5 µM; in the assay with CCRF-CEM [3], 2.33 µM; in the assay with MX1 it was 6.27 µM; in the assay on HCT-116, 3.47 µM. Also, the “Ratio IC50” value with CCRF-CEM [4] came out at 4.66; in the assay with CCRF-CEM [5], 4.58.

Regarding `COc1ccc(Nc2ncnc3ccc(NC(=O)Nc4ccc(N(CCCl)CCCl)cc4)cc23)cc1Cl`, the IC50 in the assay on CCRF-CEM [1] worked out at 3.34 µM; in the assay with CCRF-CEM [2] it was 0.8 µM; in the assay with PC-3, 8.02 µM; in the assay with CCRF-CEM [3], 3.75 µM; with MX1 it was 5.51 µM; in the assay on HCT-116 it was 5.27 µM. The same molecule displayed an IC50 in [7] of 6.94 µM. Also, the entries for the “Ratio IC50” value in the assay with CCRF-CEM [4] and in the assay with CCRF-CEM [5] were 4.68 and 4.17, respectively. Further, the outcome in the assay on Nucleic Acid [6] was Active.

Turning to `COc1cccc(Nc2ncnc3ccc(NC(=O)Nc4ccc(N(CCCl)CCCl)cc4)cc23)c1`, the IC50 with CCRF-CEM [1] was found to be 3.58 µM; in the assay on CCRF-CEM [2], 1.32 µM; in the assay with PC-3, 9.44 µM; in the assay on CCRF-CEM [3] it was 3.38 µM; with MX1 it was 2.59 µM; in the assay with HCT-116 it was 2.44 µM. It took 8.79 µM to reach half-maximal inhibition in assay [7] (IC50). In addition, the “Ratio IC50” value came to 2.56 in the assay on CCRF-CEM [4] and 2.71 in the assay with CCRF-CEM [5].

With `COc1cc(Nc2ncnc3ccc(NC(=O)Nc4ccc(N(CCCl)CCCl)cc4)cc23)cc(OC)c1OC`, the IC50 with CCRF-CEM [1] was 12.3 µM; with CCRF-CEM [2], 0.38 µM; in the assay with PC-3, 11 µM; in the assay on CCRF-CEM [3], 24.5 µM; in the assay with MX1, 4.02 µM; in the assay with HCT-116, 2.24 µM. In assay [7], the IC50 was 10.3 µM. Besides, the “Ratio IC50” value was determined as 64.5 in the assay with CCRF-CEM [4] and 32.42 in the assay on CCRF-CEM [5].

Turning to `O=C(Nc1ccc(N(CCCl)CCCl)cc1)Nc1ccc2ncnc(Nc3ccc(Br)cc3)c2c1`, the IC50 with CCRF-CEM [1] worked out at 8.79 µM; in the assay on CCRF-CEM [2] it was 4.64 µM; with CCRF-CEM [3], 7.88 µM; with MX1, 6.71 µM; in the assay with HCT-116, 7.79 µM. The “Ratio IC50” value was found to be 1.7 with CCRF-CEM [4] and 1.89 in the assay with CCRF-CEM [5].

For `O=C(Nc1ccc(N(CCCl)CCCl)cc1)Nc1ccc2ncnc(Nc3ccc(OCc4ccccn4)c(Cl)c3)c2c1`, the IC50 with CCRF-CEM [1] is 4.58 µM; with CCRF-CEM [2], 1.41 µM; in the assay with CCRF-CEM [3] it was 2.65 µM; with MX1, 4.62 µM; in the assay with HCT-116, 2.22 µM. The results for the “Ratio IC50” value in the assay with CCRF-CEM [4] and with CCRF-CEM [5] were 1.88 and 3.24, respectively.

Turning to `CC(=O)O[C@H]1C(=O)[C@@]2(C)[C@H]([C@H](OC(=O)c3ccccc3)[C@]3(O)C[C@H](OC(=O)[C@H](O)[C@@H](NC(=O)c4ccccc4)c4ccccc4)C(C)=C1C3(C)C)[C@]1(OC(C)=O)CO[C@@H]1C[C@@H]2O` [PACLITAXEL], the “Ratio IC50” value in the assay on CCRF-CEM [4] is 423; in the assay with CCRF-CEM [5], 143.

Turning to `O=C(Nc1ccc(N(CCCl)CCCl)cc1)Nc1ccc2ncnc(Nc3ccc(Cl)c(C(F)(F)F)c3)c2c1`, the IC50 was 5.36 µM in the assay with CCRF-CEM [1]; 4.77 µM in the assay with CCRF-CEM [2]; 5.28 µM in the assay on CCRF-CEM [3]; 7.44 µM with MX1; 5.34 µM with HCT-116. Besides, the entries for the “Ratio IC50” value in the assay with CCRF-CEM [4] and in the assay on CCRF-CEM [5] were 1.11 and 1.12, respectively.

With `CC[C@]1(O)C[C@@H]2CN(CCc3c([nH]c4ccccc34)[C@@](C(=O)OC)(c3cc4c(cc3OC)N(C)[C@H]3[C@@](O)(C(=O)OC)[C@H](OC(C)=O)[C@]5(CC)C=CCN6CC[C@]43[C@@H]65)C2)C1` [VINBLASTINE], the “Ratio IC50” value in the assay with CCRF-CEM [4] was 679.5; in the assay with CCRF-CEM [5], 106.2.
